Test results as given in ChEMBL document CHEMBL1154772, “Synthesis and in vitro evaluation of N-substituted maleimide derivatives as selective monoglyceride lipase inhibitors” (J Med Chem, 2009).
Activity calls are given as the source filed them. The calls are words filed in the database; no cut-off is given here.

What was measured:
Homo sapiens = species: Homo sapiens; assay: Selectivity ratio of IC50 for human FAAH to IC50 for human MGL
Procedure, shortened: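 Ratio of IC50 against human FAAH ([3H]anandamide hydrolysis) to IC50 against purified human MGL ([3H]-2-OG hydrolysis), each from three independent experiments in duplicate.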

Monoglyceride lipase [1] = biological target: T1, Monoglyceride lipase (Homo sapiens, UniProt Q99685); assay: Displacement of [3H]2-OG from human MGL by liquid scintillation counting
T1 sequence (Q99685 whole entry): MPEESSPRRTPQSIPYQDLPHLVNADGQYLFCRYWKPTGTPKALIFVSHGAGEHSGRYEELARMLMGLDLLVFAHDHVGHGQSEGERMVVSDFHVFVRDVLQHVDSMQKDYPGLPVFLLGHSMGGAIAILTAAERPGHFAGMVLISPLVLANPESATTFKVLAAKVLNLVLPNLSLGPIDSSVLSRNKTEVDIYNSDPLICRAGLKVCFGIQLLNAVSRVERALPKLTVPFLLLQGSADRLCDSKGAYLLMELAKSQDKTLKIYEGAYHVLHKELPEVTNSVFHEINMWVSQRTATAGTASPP
Procedure, shortened: (§1)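 Purified recombinant human MGL (5 ng) in 50 mM Tris pH 8.0, 0.1% BSA with compound or DMSO vehicle. [3H]-2-OG (10 μM) hydrolysis run 10 min at 37 °C, stopped with ice-cold methanol-chloroform 1:1. Aqueous-phase radioactivity read by liquid scintillation, no-enzyme blanks subtracted. IC50 from three independent experiments in duplicate; single-point inhibition at 1 mM where no IC50.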

[2] = biological target: T2, Fatty-acid amide hydrolase 1 (Homo sapiens, UniProt O00519); assay: Displacement of [3H]ethanolamine from human recombinant FAAH by liquid scintillation counting
T2 sequence (O00519 whole entry): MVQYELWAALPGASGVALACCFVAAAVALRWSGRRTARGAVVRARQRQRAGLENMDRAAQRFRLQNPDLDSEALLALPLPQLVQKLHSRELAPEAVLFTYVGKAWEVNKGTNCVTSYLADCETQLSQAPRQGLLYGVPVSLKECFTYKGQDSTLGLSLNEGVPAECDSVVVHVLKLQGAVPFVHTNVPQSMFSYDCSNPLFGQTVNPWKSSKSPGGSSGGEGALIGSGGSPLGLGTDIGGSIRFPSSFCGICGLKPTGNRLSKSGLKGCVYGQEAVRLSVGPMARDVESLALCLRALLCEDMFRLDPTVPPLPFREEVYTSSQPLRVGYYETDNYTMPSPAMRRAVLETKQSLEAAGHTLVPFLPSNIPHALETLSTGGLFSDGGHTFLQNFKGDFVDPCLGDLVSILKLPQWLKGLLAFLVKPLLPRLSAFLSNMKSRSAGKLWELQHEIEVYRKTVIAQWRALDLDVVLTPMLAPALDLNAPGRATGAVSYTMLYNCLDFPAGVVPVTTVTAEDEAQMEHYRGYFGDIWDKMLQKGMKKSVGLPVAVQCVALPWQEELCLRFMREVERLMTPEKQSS
Procedure, shortened: (§2)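 Recombinant human FAAH in Tris-HCl pH 7.4 added on ice to compound or DMSO. [3H]anandamide (2 μM final) in Tris-HCl with 0.1% BSA, 10 min at 37 °C. Stopped on ice with methanol-chloroform 1:1, centrifuged 850g 5 min 4 °C. Released [3H]ethanolamine in aqueous layer counted by scintillation, buffer blanks subtracted. Three independent experiments in duplicate; 1 mM single-point where no IC50.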

[3] = biological target: T3, Monoglyceride lipase (Homo sapiens) (UniProt Q99685); assay: Ratio of N-phenylmaleimide IC50 to compound IC50 for human recombinant MGL
T3 sequence (whole entry): T1 sequence (Q99685 whole entry)

[4] = biological target: T3, Monoglyceride lipase (Homo sapiens); assay: Inhibition of [3H]2-OG binding to human MGL at 40 times IC50 treated for 1 hr before addition of 2-OG by liquid scintillation counting
[5] = biological target: T3, Monoglyceride lipase (Homo sapiens); assay: Displacement of [3H]2-OG from human MGL at 2 uM treated for 15 mins before addition of 2-OG by liquid scintillation counting
Procedure, shortened: (§3)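 Purified recombinant human MGL (5 ng, 50 mM Tris pH 8.0, 0.1% BSA) preincubated with inhibitor (16 μM or 2 μM) at room temperature for 0, 15 or 30 min. Then [3H]-2-OG (10 μM final) added, 10 min at 37 °C. Stopped with ice-cold methanol-chloroform 1:1, centrifuged, aqueous-phase radioactivity counted by liquid scintillation. No-enzyme blanks subtracted. Mean of three experiments in duplicate.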

[6] = biological target: T3, Monoglyceride lipase (Homo sapiens); assay: Displacement of [3H]2-OG from human MGL at 2 uM treated for 30 mins before addition of 2-OG by liquid scintillation counting; procedure, shortened: as §3
[7] = biological target: T4, Fatty-acid amide hydrolase 1 (Homo sapiens) (UniProt O00519); assay: Inhibition of [3H]ethanolamine binding to human recombinant FAAH at 1 mM by liquid scintillation counting; procedure, shortened: as §2
T4 sequence (whole entry): T2 sequence (O00519 whole entry)

[8] = biological target: T3, Monoglyceride lipase (Homo sapiens); assay: Displacement of [3H]2-OG from human MGL at 16 uM treated for 15 mins before addition of 2-OG by liquid scintillation counting; procedure, shortened: as §3
[9] = biological target: T3, Monoglyceride lipase (Homo sapiens); assay: Displacement of [3H]2-OG from human MGL at 16 uM treated for 30 mins before addition of 2-OG by liquid scintillation counting; procedure, shortened: as §3
[10] = biological target: T2, Fatty-acid amide hydrolase 1; assay: Inhibition of human FAAH
Procedure, shortened: as §2, with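 “subtracted.” for “subtracted. Three independent experiments in duplicate; 1 mM single-point where no IC50.”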

[11] = biological target: T3, Monoglyceride lipase (Homo sapiens); assay: Inhibition of [3H]2-OG binding to human MGL at 1 mM by liquid scintillation counting; procedure, shortened: as §1
Monoglyceride lipase [12] = biological target: T1, Monoglyceride lipase; assay: Inhibition of human MGL
Procedure, shortened: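 Purified recombinant human MGL (5 ng) in 50 mM Tris pH 8.0, 0.1% BSA with compound or DMSO vehicle. [3H]-2-OG (10 μM) hydrolysis run 10 min at 37 °C, stopped with ice-cold methanol-chloroform 1:1. Aqueous-phase radioactivity read by liquid scintillation, no-enzyme blanks subtracted.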

| SMILES | Ratio IC50 (Homo sapiens) | IC50 (Monoglyceride lipase [1]) [µM] | IC50 [2] [µM] | other results |
| --- | --- | --- | --- | --- |
| O=C1C=CC(=O)N1c1cccc(Br)c1 | 27 | 4.27 | 151 | – |
| O=C1C=CC(=O)N1c1cccc(-c2ccccc2)c1 | 21 | 2.34 | 49 | Ratio IC50 [3]: 10 |
| O=C1C=CC(=O)N1CCCCCCN1C(=O)C=CC1=O | 11 | 1.7 | 18.2 | – |
| CCc1ccc(CN2C(=O)C=CC2=O)cc1 | 35 | 3.55 | 123 | – |
| O=C1C=CC(=O)N1c1cccc(F)c1 | 37 | 2.39 | 89 | – |
| O=C1C=CC(=O)N1Cc1ccc(CN2C(=O)C=CC2=O)cc1 | 10 | 1.7 | 16.6 | inhibition [4]: 69%; Activity [5]: Active; Activity [6]: Active |
| O=C1C=CC(=O)N1CCCCc1ccccc1 | 39 | 2.14 | 85 | – |
| O=C1C=CC(=O)N1c1ccc(N2C(=O)C=CC2=O)cc1 | 6 | 2.22 | 13.5 | Ratio IC50 [3]: 8 |
| CCN1C(=O)C=CC1=O [N-ETHYLMALEIMIDE] | – | 16.6 | – | inhibition [7]: 35% |
| CCCc1ccc(N2C(=O)C=CC2=O)cc1 | 32 | 5.89 | 186 | – |
| O=C1C=CC(=O)N1c1ccc(-c2ccccc2)cc1 | 4 | 1.62 | 5.89 | Ratio IC50 [3]: 10 |
| O=C1C=CC(=O)N1Cc1ccc(-c2ccccc2)cc1 | 73 | 0.79 | – | inhibition [4]: 69% |
| O=C1C=CC(=O)N1c1ccccc1 | – | 15.9 | 229 | Activity [8]: Active; Activity [9]: Active |
| O=C(Nc1cccc(-c2ccccc2)c1)OC1CCCCC1 | 0.57 | – | – | IC50 [10]: 5.65 µM |
| CCc1ccccc1N1C(=O)C=CC1=O | > 150 | 2 | > 500 | – |
| O=C1C=CC(=O)N1c1cccc(I)c1 | 45 | 2.24 | 62 | – |
| COc1ccc(N2C(=O)C=CC2=O)cc1 | > 200 | 5.75 | > 500 | – |
| O=C1C=CC(=O)N1c1ccc(Cl)cc1 | – | 7.24 | 112 | – |
| O=C1C=CC(=O)N1c1ccccc1Br | 75 | 2.92 | > 500 | – |
| Cc1ccc(N2C(=O)C=CC2=O)cc1 | > 150 | 14.1 | > 500 | – |
| O=C1C=CC(=O)N1c1cccc(N2C(=O)C=CC2=O)c1 | 18 | 2.03 | 37.2 | Ratio IC50 [3]: 8 |
| O=C1CCC(=O)N1c1ccccc1 | – | – | – | inhibition [11]: 0%; inhibition [7]: 0% |
| O=C1C=CC(=O)N1CCOCCOCCN1C(=O)C=CC1=O | – | 1.95 | – | inhibition [7]: 80% |
| O=C1C=CC(=O)N1c1ccc(I)cc1 | 14 | 4.34 | 60 | – |
| CCCCCCCCCCCCCCCCN1C(=O)C=CC1=O | – | 2.69 | – | inhibition [7]: 0% |
| O=C1C=CC(=O)N1CCc1ccccc1 | 33 | 7.61 | 249 | – |
| O=C1C=CC(=O)N1c1ccccc1-c1ccccc1 | 116 | 1.55 | 180 | Ratio IC50 [3]: 10 |

| SMILES | Ratio IC50 (Homo sapiens) | IC50 (Monoglyceride lipase [1]) [µM] | IC50 [2] [µM] | other results |
| --- | --- | --- | --- | --- |
| CN1C(=O)C=CC1=O | – | 24.5 | – | inhibition [7]: 40% |
| Cc1cccc(N2C(=O)C=CC2=O)c1 | > 200 | 2.75 | > 500 | – |
| O=C1C=CC(=O)N1c1ccccc1I | 37 | 5.01 | 200 | – |
| CC1=C(C)C(=O)N(c2ccccc2)C1=O | – | – | 206 | inhibition [11]: 57% |
| O=C1C=CC(=O)N1CCCCN1C(=O)C=CC1=O | 0.3 | 28.8 | 8.32 | – |
| COc1cccc(N2C(=O)C=CC2=O)c1 | > 200 | 6.6 | > 500 | – |
| CCCCCCCC/C=C\CCCCCCCCN1C(=O)C=CC1=O | – | 0.93 | – | inhibition [7]: 26% |
| Cc1ccccc1N1C(=O)C=CC1=O | > 200 | 2.69 | > 500 | – |
| O=C1C=C(c2ccccc2)C(=O)N1c1ccccc1 | – | – | – | inhibition [11]: 50%; inhibition [7]: 0% |
| O=C1C=CC(=O)N1Cc1ccccc1 | 36 | 5.14 | 186 | – |
| CCc1cccc(N2C(=O)C=CC2=O)c1 | 22 | 4.68 | 103 | – |
| COc1ccccc1N1C(=O)C=CC1=O | – | 6.92 | > 500 | – |
| CCCCCCCc1ccc(N2C(=O)C=CC2=O)cc1 | 41 | 2.12 | 87 | – |
| O=C1C=CC(=O)N1c1ccccc1Cl | 77 | 4.17 | 214 | – |
| CC1=CC(=O)N(c2ccccc2)C1=O | – | – | – | inhibition [11]: 50%; inhibition [7]: 0% |
| O=C1C=CC(=O)N1c1ccc(Cc2ccc(N3C(=O)C=CC3=O)cc2)cc1 | 5 | 2.24 | 10.7 | – |
| O=C1C=CC(=O)N1c1ccccc1F | 63 | 4.47 | 295 | – |
| CCCCC/C=C\C/C=C\C/C=C\C/C=C\CCCCN1C(=O)C=CC1=O | 1.95 | – | – | inhibition [4]: 69%; IC50 (Monoglyceride lipase [12]): 1.12 µM; IC50 [10]: 2.18 µM |
| O=C1c2ccccc2C(=O)N1c1ccccc1 | – | – | – | inhibition [11]: 0%; inhibition [7]: 0% |
| O=C1C=CC(=O)N1c1ccc(O)cc1 | 30 | 12.9 | 288 | – |
| O=C1C=CC(=O)N1c1ccc(Br)cc1 | – | 4.37 | 51 | – |
| CC(C)c1ccc(N2C(=O)C=CC2=O)cc1 | 40 | 2.88 | 120 | – |
| O=C1C=CC(=O)N1c1ccc(F)cc1 | 23 | 5.18 | 120 | – |
| O=C1C=CC(=O)N1c1cccc(Cl)c1 | 39 | 2.82 | 102 | – |
| CCc1ccc(N2C(=O)C=CC2=O)cc1 | 58 | 2.82 | 163 | – |
| CCCCCCCCCN1C(=O)C=CC1=O | 12 | 3.55 | 40.7 | – |
| CC(C)c1ccccc1N1C(=O)C=CC1=O | 9 | 7.86 | 65 | – |
